Assay results of several laboratories.
Protocols differ between the studies behind these lines.
Target: Casein kinase I isoform epsilon (CSNK1E, Homo sapiens, UniProt P49674)

Compound	effect on	mode	technique	concentration	endpoint	value
O=c1cc(-c2cccc3c2Sc2ccccc2S3)oc(N2CCOCC2)c1	enzyme activity	inhibitor		0.5 µM	remaining activity	104%
CC(C)(O)c1cncc(-c2nc3ccc(F)cc3n2C2CC2)c1	cell-free assay		competition with immobilised ligand	1 µM	remaining binding	100%
COc1cc2ncnc(Nc3ccc(F)c(Cl)c3)c2cc1OCCCN1CCOCC1	enzyme activity			0.5 µM	remaining activity	106%
Cn1c2c(c3ccc(Cl)c(Cl)c31)C(C#N)C(C)(C)NC2=O (centres unmarked)	thermal stability		DSF	10 µM	ΔTm	1.3 °C
CCN(CC)CCNC(=O)c1c(C)[nH]c(/C=C2\C(=O)Nc3ccc(Cl)cc32)c1C	enzyme activity	inhibitor		0.5 µM	remaining activity	46.7%
Cn1c2c(Cl)c(Cl)ccc2c2cc[nH]c(=O)c21	thermal stability		DSF	10 µM	ΔTm	1 °C
O=C(Nc1cccnn1)N1CC(C/C=C/c2cncc(Oc3ccc(C(F)(F)F)cn3)n2)C1	cell-free assay		competition with immobilised ligand	1 µM	remaining binding	100%
O=C(NCCCNc1nc(Nc2cccc(NC(=O)N3CCCC3)c2)ncc1I)c1cccs1	enzyme activity	inhibitor		1 µM	inhibition	-16%
O=C1Nc2ccc(Cl)cc2C1=Cc1cc(Cl)c(O)c(Cl)c1	enzyme activity			0.5 µM	remaining activity	66.6%
Cn1c2c(c3ccc(Cl)c(Cl)c31)C(C#N)C1(CCOCC1)NC2=O (centres unmarked)	thermal stability		DSF	10 µM	ΔTm	0.4 °C
CC(C)(O)[C@H]1CC[C@H](Nc2ccc3ncc(-c4cccc(C(F)(F)F)c4)n3n2)CC1	enzyme activity	inhibitor		1 µM	remaining activity	78.5%
CCN1/C(=C/C(C)=O)Sc2ccc(OC)cc21	enzyme activity			0.5 µM	remaining activity	60.1%
CCCS(=O)(=O)Nc1ccc(F)c(C(=O)c2c[nH]c3ncc(-c4ccc(Cl)cc4)cc23)c1F	enzyme activity	inhibitor		1 µM	inhibition	< 10%
CC(C)(C)c1nc2c(s1)c1nc(N)ncc1c1ccc(NS(=O)(=O)c3c(F)cccc3F)c(F)c12	enzyme activity	inhibitor	radiometric	1 µM	remaining activity	84%
CN(C)CC#Cc1ccc(OCCCc2sc(N3CCc4cccc(C(=O)Nc5nc6ccccc6s5)c4C3)nc2C(=O)O)c(F)c1	cell-free assay		competition with immobilised ligand	1 µM	remaining binding	86%
O=C(Nc1cnn(-c2csc(C(=O)NC3COC3)c2)c1)Nc1c(F)cccc1Cl	enzyme activity	inhibitor		5 µM	remaining activity	88.6%
CN([C@@H]1CCc2c(CC(=O)O)c3ccccc3n2C1)S(=O)(=O)c1ccc(F)cc1	cell-free assay		competition with immobilised ligand	1 µM	remaining binding	90%
Cc1sc(C(=O)NC2COC2)cc1-n1cc(NC(=O)Nc2c(F)cccc2Cl)cn1	enzyme activity	inhibitor		10 µM	remaining activity	97.9%
O=C(NS(=O)(=O)c1ccc(NCC2CCOCC2)c([N+](=O)[O-])c1)c1ccc(N2CCN(Cc3ccc(C(F)(F)F)cc3-c3ccc(Cl)cc3)CC2)cc1Oc1cnc2[nH]ccc2c1	cell-free assay		competition with immobilised ligand	1 µM	remaining binding	95%
COc1cc2c(N3CCN(C(=O)Nc4ccc(OC(C)C)cc4)CC3)ncnc2cc1OCCCN1CCCCC1	cell-free assay			0.5 µM	remaining signal	99.1%
COc1cc2ncnc(Nc3ccc(Oc4ccccc4)c(C)c3C)c2cc1OC	enzyme activity	inhibitor		1 µM	inhibition	0%
O=C1NC(=O)c2cc(Nc3ccc(F)cc3)c(Nc3ccc(F)cc3)cc21	enzyme activity	inhibitor		0.5 µM	remaining activity	98%
CC1=C(C#N)C(c2ccc3c(c2)c(NC(=O)c2ccccc2C)nn3C)C(C#N)=C(C)N1	cell-free assay		competition with immobilised ligand	1 µM	remaining binding	100%
